According to ChEMBL document CHEMBL4354869, “pH-Dependent Grafting of Cancer Cells with Antigenic Epitopes Promotes Selective Antibody-Mediated Cytotoxicity” (J Med Chem, 2020):
Activity calls are given as the source filed them. The calls are words filed in the database; no cut-off is given here. Peptide text beside a SMILES is read from it. * marks the point of attachment. Dnp = O=[N+]([O-])c1ccc(*)c([N+](=O)[O-])c1

Key:
Lipid bilayer = assay: Binding affinity to POPC large unilamellar vesicle at 1:300 ratio measured after 30 mins at pH 5 to 7.4 by circular dichroism spectroscopic analysis
Method in brief: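 Peptide (20 μM stock in 5 mM sodium phosphate pH 8.0; 7 μM final) mixed with POPC LUVs (extruded, 100 nm pores) at 1:300, pH lowered with HCl, 30 min RT. Far-UV CD 260–200 nm in 0.1 cm cuvette, ≥5 scans averaged, liposome spectrum subtracted; expressed as mean residue molar ellipticity.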

MDA-MB-231 [1] = assay: Induction of opsonization in human MDA-MB-231 cells assessed as increase in recruitment of anti-DNP antibody to cell surface at 1 uM preincubated for 5 mins at pH 6 to 7.4 followed by pooled human serum addition and measured in presence of FITC-labeled anti-human IgG antibody based flow cytometry; assay type: functional
Method in brief: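 300000 MDA-MB-231 in suspension exposed to 1 μM conjugate 5 min, 37 °C, pH 7.4 or 6.0; washed; blocked with human IgG isotype control 100 μg/mL, 20 min 4 °C; 12.5% pooled human complement serum 20 min 4 °C; then 25 μg/mL FITC anti-human IgG 30 min 4 °C; PFA-fixed, flow cytometry; fold over pH 7.4 serum-only.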

MDA-MB-231 [2] = assay: Induction of opsonization in human MDA-MB-231 cells assessed as increase in recruitment of anti-DNP antibody to cell surface at 1 uM measured after 5 mins at pH 6 to 7.4 by AlexaFluor-488-conjugated anti-DNP antibody based immunofluorescence microscopic analysis; assay type: functional
Method in brief: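 MDA-MB-231 grown on poly-L-lysine coverslips (~70% confluent), exposed to 1 μM conjugate 5 min at 37 °C, pH 7.4 or 6.0, methanol-fixed, stained 1 h at 37 °C with anti-DNP-A488 at 40 μg/mL, Hoechst counterstain; imaged with 20× objective.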

MDA-MB-231 [3] = assay: Induction of opsonization in human MDA-MB-231 cells assessed as increase in recruitment of anti-DNP antibody to cell surface at 1 uM measured after 5 to 10 mins at pH 6 to 7.4 by AlexaFluor-488-conjugated anti-DNP antibody based flow cytometry; assay type: functional
Method in brief: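 Conjugate pre-incubated 1 h RT at 20 μM in 5 mM sodium phosphate pH 9.0, diluted, then pH adjusted with citrate buffer. MDA-MB-231 (350000 cells, suspension) exposed to 1 μM for 5 or 10 min, 37 °C, pH 7.4 or 6.0, washed, stained with 25 μg/mL anti-DNP-A488 30 min at 4 °C, PFA-fixed. Flow cytometry, ≥3000 events; fold over pH 7.4 antibody-only cells.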

MDA-MB-231 [4] = assay: (§1) Induction of complement dependent cytotoxicity against human MDA-MB-231 cells assessed as cell lysis at 1 uM incubated for 5 mins at pH 6 followed by compound washout prior to anti-DNP antibody addition for 30 mins and subsequent pooled human serum addition measured after 4 hrs by LDH release assay relative to control; assay type: functional
Method in brief: (§2)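 240000 MDA-MB-231 exposed in suspension to 1 μM conjugate for 5 min, 37 °C, at pH 7.4 or 6.0, washed, 25 μg/mL unlabeled anti-DNP rabbit polyclonal 30 min 4 °C, then 12.5% pooled human complement serum in DMEM 4 h at 37 °C. Supernatant LDH (A490/A680); % lysis vs antibody-only cells without peptide.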

MDA-MB-231 [5] = assay: (§3) Induction of antibody dependent cytotoxicity against human MDA-MB-231 cells assessed as induction of cell lysis at >500 nM incubated for 5 mins at pH 6 to 7.4 followed by compound washout prior to anti-DNP antibody addition for 30 mins and subsequent human haNK cell addition at 5:1 effector to target ratio measured after 4 hrs by LDH release assay; assay type: functional, cell-based
Method in brief: (§4)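 150000 MDA-MB-231 given conjugate 5 min at 37 °C, pH 7.4 or 6.0, washed at 4 °C, 25 μg/mL anti-DNP rabbit polyclonal 30 min 4 °C, then effectors 4 h at 37 °C: single-donor PBMCs at 50:1 in RPMI 1640, or haNK (F176V CD16 NK-92, IL-2-grown) at 5:1 in MEMα. Supernatant LDH; % lysis vs antibody+effector without peptide; mean ± SEM, n = 3–12.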

MDA-MB-231 [6] = assay: as §1, with “7.4” for “6”, “assay” for “assay relative to control”; assay type: functional, cell-based; method in brief: as §2
MDA-MB-231 [7] = assay: Cytotoxicity against human MDA-MB-231 cells assessed as increase in cell lysis at 0.5 to 1 uM incubated for 5 mins at pH 6 to 7.4 followed by compound washout prior to human PBMC addition at 50:1 effector to target ratio measured after 4 hrs by LDH release assay; settings: mda-mb-231, pH 6, 4 h
MDA-MB-231 [8] = assay: as §3, with “as” for “as induction of”, “500” for “>500”, “assay relative to control” for “assay”; assay type: functional; method in brief: as §4
MDA-MB-231 [9] = assay: (§5) Cytotoxicity against human MDA-MB-231 cells assessed as increase in cell lysis at 0.5 to 1 uM incubated for 5 mins at pH 6 to 7.4 followed by compound washout prior to human haNK cell addition at 5:1 effector to target ratio measured after 4 hrs by LDH release assay; assay type: cell-based; settings: mda-mb-231, pH 6, 4 h
MDA-MB-231 [10] = assay: as §5, with “prior to anti-FITC polyclonal rabbit antibody addition for 30 mins and subsequent human haNK” for “prior to human haNK”; assay type: cell-based; settings: mda-mb-231, pH 6, 1 µM
Method in brief: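 150000 target cells (MDA-MB-231; also LnCap, SK-OV-3 with haNK) treated with conjugate 5 min at 37 °C, pH 7.4 or 6.0, washed, 25 μg/mL anti-FITC rabbit polyclonal 30 min 4 °C, then 4 h at 37 °C with PBMCs at 50:1 (RPMI) or haNK at 5:1 (MEMα). LDH release; % lysis relative to antibody-only pH 7.4 cells; mean ± SEM, n = 3–12.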

MDA-MB-231 [11] = assay: as §3, with “increase in” for “induction of”, “lysis” for “lysis at >500 nM”, “PBMC” for “haNK cell”; assay type: functional, cell-based
MDA-MB-231 [12] = assay: as §3, with “as” for “as induction of”, “>1 uM” for “>500 nM”, “6” for “6 to 7.4”, “PBMC” for “haNK cell”; assay type: functional, cell-based
MDA-MB-231 [13] = assay: Induction of opsonization in human MDA-MB-231 cells assessed as increase in recruitment of anti-DNP antibody to cell surface at 1 uM measured after 1 hr at pH 6 to 7.4 by AlexaFluor-488-conjugated anti-DNP antibody based flow cytometry; assay type: functional
MDA-MB-231 [14] = assay: Cytotoxicity against human MDA-MB-231 cells assessed as increase in cell lysis at <=10 uM measured after 4 hrs by LDH release assay; assay type: cell-based; settings: mda-mb-231, 4 h
MDA-MB-231 [15] = assay: Induction of opsonization in human MDA-MB-231 cells assessed as increase in recruitment of anti-DNP antibody to cell surface at 1 uM preincubated with AlexaFluor-488-conjugated anti-DNP antibody for 30 mins followed by cell addition at pH 6 to 7.4 by flow cytometry; assay type: functional, cell-based
MDA-MB-231 [16] = assay: as §3, with “as” for “as induction of”, “0.1 uM” for “>500 nM”, “6” for “6 to 7.4”, “PBMC” for “haNK cell”, “assay relative to control” for “assay”; assay type: functional
MDA-MB-231 [17] = assay: Induction of antibody dependent cytotoxicity against human MDA-MB-231 cells assessed as cell lysis at 1 uM incubated for 5 mins at pH 6 followed by compound washout prior to anti-DNP antibody addition for 30 mins and subsequent human PBMC addition at 5:1 effector to target ratio measured after 4 hrs by LDH release assay relative to control; assay type: functional
MDA-MB-231 [18] = assay: Cytotoxicity against human MDA-MB-231 cells assessed as increase in cell lysis at 0.5 to 1 uM incubated for 5 mins at pH 6 to 7.4 followed by compound washout prior to anti-FITC polyclonal rabbit antibody addition for 30 mins and subsequent human PBMC addition at 5:1 effector to target ratio measured after 4 hrs by LDH release assay; assay type: cell-based; settings: mda-mb-231, pH 6, 1 µM
[19] = Drug internalization in human MDA-MB-231 cells assessed as increase in fluorescence at 1 uM measured after 30 mins at pH 6 to 7.4 in presence of FITC-labeled anti-human IgG by flow cytometric method; assay type: ADME, cell-based; settings: mda-mb-231, pH 6, 0.5 h
Method in brief: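 Control for specificity: MDA-MB-231 treated with 1 μM conjugate at pH 7.4 or 6.0 (5–10 min, 37 °C), washed, then incubated ± 25 μg/mL FITC anti-human IgG in PBS/10% FBS, 30 min at 4 °C, fixed, read by flow cytometry.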

Activity (Lipid bilayer): Active
Drug uptake [19]: Not Active
SMILES: CC[C@H](C)[C@H](NC(=O)[C@@H]1CCCN1C(=O)[C@H](CC(N)=O)NC(=O)[C@H](CCC(N)=O)NC(=O)[C@H](CCC(=O)O)NC(=O)[C@@H](N)CCCCNc1ccc([N+](=O)[O-])cc1[N+](=O)[O-])C(=O)N[C@@H](Cc1ccc(O)cc1)C(=O)N[C@@H](Cc1c[nH]c2ccccc12)C(=O)N[C@@H](C)C(=O)N[C@@H](CCCNC(=N)N)C(=O)N[C@@H](Cc1ccc(O)cc1)C(=O)N[C@@H](C)C(=O)N[C@@H](CC(=O)O)C(=O)N[C@@H](Cc1c[nH]c2ccccc12)C(=O)N[C@@H](CC(C)C)C(=O)N[C@@H](Cc1ccccc1)C(=O)N[C@H](C(=O)N[C@H](C(=O)N1CCC[C@H]1C(=O)N[C@@H](CC(C)C)C(=O)N[C@@H](CC(C)C)C(=O)N[C@@H](CC(C)C)C(=O)N[C@@H](CC(C)C)C(=O)N[C@@H](CCC(=O)O)C(=O)N[C@@H](CC(C)C)C(=O)N[C@@H](C)C(=O)N[C@@H](CC(C)C)C(=O)N[C@@H](CC(C)C)C(=O)N[C@H](C(=O)N[C@@H](CC(=O)O)C(=O)N[C@@H](C)C(=O)N[C@@H](CC(=O)O)C(=O)N[C@@H](CCC(=O)O)C(=O)NCC(=O)N[C@H](C(=O)NCC(N)=O)[C@@H](C)O)C(C)C)[C@@H](C)O)[C@@H](C)O (H-K(Dnp)EQNPIYWARYADWLFTTPLLLLELALLVDADEGTG-NH2)
Activity (MDA-MB-231 [1]): Active
Activity (MDA-MB-231 [2]): Active
Activity (MDA-MB-231 [3]): Active
Activity (MDA-MB-231 [4]): 10%
Activity (MDA-MB-231 [5]): inactive
Activity (MDA-MB-231 [6]): inactive
Activity (MDA-MB-231 [7]): Non-Toxic
Activity (MDA-MB-231 [8]): 40%
Activity (MDA-MB-231 [9]): Non-Toxic
Activity (MDA-MB-231 [10]): Non-Toxic
Activity (MDA-MB-231 [11]): Dose-dependent effect
Activity (MDA-MB-231 [12]): inactive
Activity (MDA-MB-231 [13]): Active
Activity (MDA-MB-231 [14]): Non-Toxic
Activity (MDA-MB-231 [15]): Active
Activity (MDA-MB-231 [16]): 20%
Activity (MDA-MB-231 [17]): 40%
Activity (MDA-MB-231 [18]): Non-Toxic
